Results on 2 molecules are retold here after publication PMC3825418 (Investigational New Drugs, 2013).

One data set deals with DNA-PK (Homo sapiens, UniProt P78527). Briefly: DNA-PK inhibition assay. To be noted: IC50 greater than 100 μM taken as not active; data not shown. In kind it is biochemical.
The subject of another data set is PI3K isoforms. Briefly: PI3K inhibition assay. In kind it is biochemical. To be noted: any of the PI3K isoforms; IC50 greater than 100 μM taken as not active; data not shown.
Data set [1] relates to HeLa cells. Briefly: Sulphorhodamine blue. As to conditions: 25 μM Etoposide and/or 200nM LTUSI54, 4 h, 2 days recovery; vs control. In kind it is cell-based, human. Summed up:
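Sulphorhodamine B assay on HeLa cells seeded at 2x10^3 cells/well and left to adhere overnight. Treated 4 h with 25 μM Etoposide, 200nM test compound or both, then PBS-washed. Recovery 48 h in medium containing 200nM test compound, or DMSO only for control and Etoposide-alone wells. Absorbance read at 538 nm. Mean ± SEM of four replicates; two-tailed t-test vs control.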

Data set [2] concerns HeLa cells. Briefly: CellTox green cytotoxicity assay. In kind it is cell-based, human. As to conditions: 24 h.
For the next data set, the system named is γ-H2AX. Briefly: Flow cytometry for γ-H2AX expression. To be noted: for cells stained positive for γ-H2AX: 25 μM Etoposide, 200nM LTUSI54. In kind it is cell-based, human.
Data set [3] relates to HeLa cells. Briefly: Cell cycle analysis by flow cytometry. It counts as cell-based, human. As to conditions: 4 h treatment; for cells in G2/M phase / cells in S phase: vs control. Summed up:
(§1)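 HeLa cells (DMEM, 10 % FBS) treated 4 h with 25 μM Etoposide, 200nM test compound or both, with or without 2 days recovery in medium containing test compound. Harvested, fixed in 70 % ethanol at −20 °C overnight, then stained with 25 μg/ml propidium iodide plus 100 μg/ml RNase for 30 min at 37 °C in the dark. Doublets and debris gated out. Mean ± SEM, three independent experiments.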
For orientation: In flow cytometry, cells or beads pass a laser one at a time.

The next data set has as its system p38α. Briefly: Human phospho-kinase array, p38α. As to conditions: HeLa cells, 4 h; 25 μM Etoposide, 200nM LTUSI54; vs control. It counts as cell-based. The essentials:
(§2)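 HeLa cells in small flasks treated 4 h with medium, 25 μM Etoposide, 200nM test compound or combination, then lysed. Human phospho-kinase antibody membranes incubated overnight at 4 °C with lysate at 150 μg/ml protein. Detection antibody cocktail 2 h at room temperature, streptavidin-HRP 30 min, then chemiluminescence at increasing exposures. Fold change vs control; two runs with duplicate spots.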

In another data set the test system is p53. The data set is described as follows: Human phospho-kinase array, p53. As to conditions: HeLa cells, 4 h; 25 μM Etoposide, 200nM LTUSI54; vs control. It counts as cell-based. The essentials: as §2
Data set [4] has as its system HeLa cells. Briefly: Sub G1 analysis. It counts as cell-based, human. As to conditions: 25 μM Etoposide and/or 200nM LTUSI54, 4 h, 2 days recovery. Summed up: as §1
[5] abbreviates: 4 h treatment followed by 2 days recovery.

With “2-((3-methoxybut-3en-2-yl)amino)-8methyl-4H-benzo[1,3]oxazin-4one [LTUSI54]”, the “inhibitory effect on DNA-PK (IC50)” value at DNA-PK is recorded as “no inhibitory effect”. For the same molecule, the “inhibitory effect on PI3K isoforms (IC50)” value in the data set on PI3K isoforms was “no inhibitory effect”. In addition, the “change in HeLa cell number (SRB)” value in the data set on HeLa cells [1] was “significant reduction in cell numbers”. In the data set with HeLa cells [2] (200nM), the “cytotoxic effect (CellTox green)” value was “no cytotoxic effect”. Also, the CellTox fluorescence in the data set with HeLa cells [2] (100 μM, control 191 RFUs, p <0.0001) turned out to be 299.3 RFUs. Moreover, the “cells stained positive for γ-H2AX” value with γ-H2AX (setting [5]) stood at 2.7%; with γ-H2AX (after 4 h treatment), 7.3%. For the same molecule, the “cells in G2/M phase” value in the data set on HeLa cells [3] (2 days recovery) is reported as “reduction of cells in G2/M phase”; in the data set on HeLa cells [3] it was “significant reduction of cells in G2/M phase”. Besides, the “cells in S phase” value in the data set with HeLa cells [3] is reported as “significant increase in cells in S phase”. For the same molecule, the “fold increase in activity (phosphorylation) of p38α” value in the data set on p38α is given as 3.645 fold. Further, the “fold increase in activation of p53” value with p53 stood at 1.5 fold.
Consider `COc1cc([C@@H]2c3cc4c(cc3[C@@H](O[C@@H]3O[C@@H]5CO[C@@H](C)O[C@H]5[C@H](O)[C@H]3O)[C@H]3COC(=O)[C@H]23)OCO4)cc(OC)c1O` [Etoposide, reference compound], for which, in the data set on HeLa cells [1], the “change in HeLa cell number (SRB)” value was “significant reduction in cell number”. Moreover, the “apoptotic cells (sub G1 phase)” value in the data set on HeLa cells [4] is reported as “significant increase in apoptotic cells”. In addition, the “cells stained positive for γ-H2AX” value in the data set on γ-H2AX (setting [5]) is reported as 15%; in the data set on γ-H2AX (after 4 h treatment) it was “about 80%”. Moreover, the “fold decrease in γ-H2AX positive cells” value in the data set with γ-H2AX (2 days recovery vs 4 h treatment) is “more than 5 fold”. In addition, the entries for the “cells in S phase” value in the data set on HeLa cells [3] (2 days recovery) and in the data set on HeLa cells [3] were “significant increase” and “increase in cells in S phase”, respectively. The “cells in G1 phase” value in the data set with HeLa cells [3] (2 days recovery, vs control and LTUSI54 alone (p < 0.0001)) is recorded as “significant reduction in G1 cells”. Moreover, the “fold increase in activity (phosphorylation) of p38α” value with p38α worked out at 2.64 fold. The “fold increase in activation of p53” value in the data set with p53 was found to be 3.5 fold.
